In PubChem BioAssay AID1885 (Broad Institute, 2009):
In all, about 300,000 compounds went through this assay and about 4,400 (1.5%) were called active. For the sample, actives were picked, then their nearest neighbours and some compounds at random. Unmarked numbers belong to inactive results.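 The calls were made as follows: active = mean inhibition across valid replicates above about 55% (limit read from the data); inconclusive = mean below that limit but half or more replicates reach it; inactive = mean below it, under half of replicates reach it.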

Assay: inhibitors of intracellular T. cruzi growth, primary screen, luminescence, NIH3T3 host cells (AID 1885);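 also: signal also drops with host cell toxicity which is not excluded here; 0% = plate median of DMSO wells and 100% = zero luminescence signal; higher percent means less beta-gal luminescence so fewer parasites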
Conditions: T. cruzi beta-gal in NIH3T3, luminescence, 90 h; hits give high values; concentration not given here
Procedure, shortened: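 System: mouse NIH/3T3 fibroblasts infected with β-gal-expressing T. cruzi Tulahuen C4 / Input: NIH/3T3 cells, 5,000 per well / Buffer or medium: Low-serum DMEM with 2% FBS / Probe or stimulus: 5000 reporter trypomastigotes per well / Schedule: ≥90 h infection period, 3 h prior cell attachment / Measured by: GalScreen luminescence, 60 min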

| SMILES | inhibition |
| --- | --- |
| c1ccc(C2=Nc3cccc4cccc(c34)N2)cc1 | 7.49% |
| CC(=O)c1nc2ccccc2n1Cc1ccccc1 | 8% |
| Brc1ccc(-c2csc(N/N=C/c3ccc4c(c3)OCO4)n2)cc1 | 31.5% |
| CCCNC(=O)c1c(Cl)cnn1-c1ccc(C)cc1 | -28% |
| Cc1ccc(N=C2SCCCN2C(=O)c2cccc(N3C(=O)CCC3=O)c2)cc1Cl | 35.8% |
| CCOC(=O)C[C@H]1c2ccc(C(F)(F)F)cc2S(=O)(=O)N1c1ccccc1 | -7.83% |
| O=C1N[C@@H](Cc2ccccc2)C(=O)N2[C@H]1C[C@]1(Br)c3ccccc3N(S(=O)(=O)c3ccccc3)[C@H]21 | -12.8% |
| CCN(CC)CCn1cnc2c1c(=O)[nH]c(=O)n2Cc1ccccc1 | -8.26% |
| Oc1ccc(CN2CCN(c3ncccn3)CC2)cc1 | -5.02% |
| CCOC(=O)N1CCN(S(=O)(=O)c2ccc(-n3cnnn3)cc2)CC1 | 0.644% |
| COc1ccccc1NS(=O)(=O)c1ccc(C)c(C(=O)NCC(c2ccco2)N(C)C)c1 (stereo unspecified) | 4.14% |
| O=C(CN1CCN(S(=O)(=O)c2ccc(Br)cc2)CC1)Nc1ccccc1C(=O)c1ccccc1 | 56% (active) |
| COc1cc(CNCc2ccc3c(c2)OCO3)c([N+](=O)[O-])cc1OC | 9.09% |
| CCC(=O)Nc1ccc2nn(-c3ccc(F)cc3)nc2c1 | 55.3% (active) |
| Cc1ccc(C)c(N2CCN(C(=O)CCCCn3c(=O)[nH]c4ccccc4c3=O)CC2)c1 | 4.26% |
| CC1(C)CC(N2CCN(C(c3ccccc3)c3ccccc3)CC2)=CC(=[N+]2CCCCC2)C1 | 63.6% (active) |
| CC(=O)c1ccc(S(=O)(=O)NC2CC(=O)N(c3ccc4c(c3)OCCO4)C2)cc1 (stereo unspecified) | 0.0508% |
| Cc1nc(N2CCN(c3ccccn3)CC2)c2c(C)c(C(=O)Nc3ccc(F)c(Cl)c3)sc2n1 | 3.99% |
| CCN1CCN(C(c2cccnc2)c2cc(Cl)c3cccnc3c2O)CC1 (stereo unspecified) | 57.7% (active) |
| CN(CC(=O)Nc1ccccc1Cl)C(=O)c1ccccc1SCC(=O)N1CCCC1 | 2.13% |
| CC1CCC2CCCCC2N1C(=O)c1cc([N+](=O)[O-])cc([N+](=O)[O-])c1 (stereo unspecified) | 56% (active) |
| COc1ccc(CNC(=O)C2CCN(C(=O)c3ccccc3)CC2)cc1 | -1.19% |
| CCCOc1ccc(C(=O)C(CCC(CNCC)C(=O)c2ccc(OCCC)cc2)CNCC)cc1 (stereo unspecified) | 56% (active) |

| SMILES | inhibition |
| --- | --- |
| CN1CCc2nc(SC(C(=O)O)c3ccccc3)c(C#N)c(-c3cccs3)c2C1 (stereo unspecified) | 64.4% (active) |
| CC(=O)c1sc(N/N=C/c2ccc(C(C)C)cc2)nc1C | 65.4% (active) |
| COc1cc(C(=O)OCC(=O)N(CC(C)C)C2CCS(=O)(=O)C2)ccc1OCC(C)C (stereo unspecified) | 1.65% |
| CCN(CC)CCN(C(=O)c1cccc([N+](=O)[O-])c1)c1nc2ccc(OC)cc2s1 | 55.5% (active) |
| CCN1C(=O)[C@H]2[C@@H](c3ccc(-c4ccc(OC)cc4)cc3)N[C@@](Cc3ccccc3)(C(=O)OC)[C@H]2C1=O | -3.65% |
| O=C(Cc1c(F)cccc1Cl)Nc1ncc([N+](=O)[O-])s1 | 50.4% |
| COC(=O)c1c(C)cc(O)c(C)c1O | -2.6% |
| CC(Nc1nc(N2CCCC2)nc2ccccc12)c1ccccc1 (stereo unspecified) | 58.1% (active) |
| O=C(CCC1CCCN(Cc2ccc(O)c(Cl)c2)C1)NCc1ccccc1F (stereo unspecified) | 65.4% (active) |
| COc1cc2ccccc2cc1C(=O)Nc1nc(C)c(C(C)=O)s1 | -2.79% |
| CC(C)c1csc(CN2CCC(CO)(Cc3ccccc3)CC2)n1 | 67.1% (active) |
| O=C(c1cc(C(=O)N2CCN(c3ccc(F)cc3)CC2)cc([N+](=O)[O-])c1)N1CCN(c2ccc(F)cc2)CC1 | 45.8% |
| CC(C)(C)n1cnnc1Sc1ccc([N+](=O)[O-])cn1 | -5.35% |
| Cc1c(NC(=O)C(C)Oc2cccc(Cl)c2)c(=O)n(-c2ccccc2)n1C (stereo unspecified) | -6.21% |
| Cc1cccc(NC(=O)c2cc([N+](=O)[O-])ccc2N2CCN(C)CC2)c1 | 2.53% |
| N#Cc1ccc(-c2ccc(Cl)cc2)nc1Oc1ccc(F)cc1 | 14.3% |
| Cc1ccc(-c2nnc(SCC(=O)N/N=C/c3cccs3)n2-c2ccc(C)cc2)cc1 | 12.8% |
| O=C(C1=C[C@H](c2coc3ccccc3c2=O)C[C@H](OCc2ccc(CO)cc2)O1)N1CCN(Cc2ccccc2)CC1 | 33.6% |
| CN1CCN(c2ccc(S(=O)(=O)Nc3ccccc3)cc2[N+](=O)[O-])CC1 | 18.5% |
| Cc1cccnc1NC(=O)c1cccc(S(=O)(=O)N2CCN(c3ccc(F)cc3)CC2)c1 | 13.5% |
| COc1cccc2sc(N(CCCN(C)C)C(=O)CCS(=O)(=O)c3ccccc3)nc12 | -2.98% |
| COc1ccc2cc(S(=O)(=O)Nc3ccccn3)ccc2c1 | 4.63% |
| c1ccc(-c2nnc(N3CCOCC3)c3ccccc23)cc1 | -1.66% |

| SMILES | inhibition |
| --- | --- |
| Clc1ccc(-c2cc(-c3ccccn3)on2)c(Cl)c1 | 14.9% |
| COc1ccc(C(=O)NCC(c2ccco2)N2CCc3ccccc32)cc1OC (stereo unspecified) | 5.94% |
| COc1ccccc1CCNC(=O)C1CCN(C(=O)/C=C/c2ccccc2)CC1 | -2.7% |
| COc1ccc(NS(=O)(=O)c2ccc(N3CCN(CCO)CC3)c([N+](=O)[O-])c2)cc1 | -24.8% |
| S=C(NCCc1ccccc1)N1CCn2cccc2C1c1ccncc1 (stereo unspecified) | 23.4% |
| O=C(Cc1ccc(F)cc1)NC1CCCC1 | -10.7% |
| COc1ccc(CN2CCCC(C(=O)N3CCCCC3)C2)cc1 (stereo unspecified) | 27.2% |
| CCc1ccccc1NC(=O)CN(C)S(=O)(=O)c1ccc2c(c1)c(=O)n(C)c(=O)n2C | -4.15% |
| Cc1nc(Nc2ccccc2F)c2nnn(Cc3ccccc3Cl)c2n1 | -8.04% |
| Cc1cc(C)c(S(=O)(=O)N2CCCC2CNC(=O)c2ccc3c(c2)OCO3)c(C)c1 (stereo unspecified) | -2.11% |
| CCc1noc(C)c1C(=O)NNC(=O)c1ccc(F)cc1 | -6.32% |
| CCCCCCCCCCCCN1[C@@H](CC(C)=O)c2cc(F)cc(F)c2S1(=O)=O | 39.5% |
| COc1ccc(NC(=O)C(=O)NCC(c2ccco2)N2CCc3ccccc3C2)cc1 (stereo unspecified) | 9.29% |
| O=C(O)CCn1c(O)c(C=C2N=c3ccccc3=N2)sc1=S | -24.7% |
| COc1cc(Br)c(-c2sc(Nc3ccccc3)n[n+]2-c2ccccc2)cc1OC | 0.144% |
| CC1(C)CC(=O)C=C(N2CCCC2)C1 | 1.27% |
| CC(OC(=O)c1ccc(S(=O)(=O)N2CCOCC2)cc1)c1ccccc1 (stereo unspecified) | 1.58% |
| O=c1cnnc(Nc2ccccc2F)[nH]1 | -1.79% |
| CC(C)Cn1c(N)c(C(=O)NCc2cccs2)c2nc3ccccc3nc21 | 59.8% (active) |
| COc1ccccc1CN1CCCC(N2CCN(c3ccc(F)cc3)CC2)C1 (stereo unspecified) | 57.3% (active) |
| CCOc1ccccc1C1CC(c2ccc(Cl)cc2)Nc2nc(N)nn21 (stereo unspecified) | 17.4% |
| C(=N\N1CCN(c2ccccn2)CC1)/C1=C(N2CCOCC2)C(=C/c2ccccc2)/CC1 | -15.4% |
| COc1ccc(C)cc1S(=O)(=O)Nc1cc2c3c(c1)CCC(=O)N3CCC2 | -2.17% |

| SMILES | inhibition |
| --- | --- |
| Cc1ccc2nc(N3CCN(C(=O)c4ccco4)CC3)sc2c1 | -3.92% |
| CCC(C)(C)n1nnnc1C(c1cccs1)N1CCN(c2nc3ccccc3s2)CC1 (stereo unspecified) | 66.6% (active) |
| Cc1nc(N2CCOCC2)c2c(C)c(C(=O)Nc3ccc(C(F)(F)F)cc3)sc2n1 | 68% (active) |
| OC(COc1cccc2ccccc12)CN1CCN(c2ccccn2)CC1 (stereo unspecified) | -13.7% |
| Cc1cc2nc3n(c2cc1C)CC1CC(C(=O)NCCC(C)C)N(C)C31 (stereo unspecified) | -2.62% |
| COc1ccc(C[C@H]2CN3C(=NC[C@H]3C)N2CCNC(=O)CCC2CCCCC2)cc1 | -4.54% |
| COc1cccc(NC(=O)CN(C)C(=O)CSCc2nc3scc(-c4cccs4)c3c(=O)[nH]2)c1 | -4.78% |
| COc1ccc2c(CC(=O)OCC(=O)Nc3ccccc3[N+](=O)[O-])coc2c1 | 16.9% |
| CC(C)Cc1nc(N2CCOCC2)c(C#N)c2c1CCC2 | 9.81% |
| CCN(CC)c1ccc(S(=O)(=O)N2CCOCC2)cc1NC(=O)CSc1cccc[n+]1[O-] | 5.13% |
| Brc1cnc2ccccc2c1N1CCCCC1 | 0.276% |
| O=C(OCC(=O)N1CCCC1=O)c1cc(S(=O)(=O)N2CCOCC2)ccc1Cl | -8.41% |
| Cc1ccccc1N1CCN(CCCOc2ccc3c(C)cc(=O)oc3c2)CC1 | 60% (active) |
| C=CCOc1ccc(/C=C/C(=O)OCC(=O)NCC2CCCO2)cc1 (stereo unspecified) | -9.89% |
| S=C(Nc1ccc(Br)cc1)NC1CCN(Cc2ccccc2)CC1 | 42% |
| CCCSc1nc2sc3c(c2c(=O)n1-c1ccc(OC)cc1)CCN(C)C3 | 57.4% (active) |
| Cc1cc(C)nc(S/C=C/C(=O)c2ccccc2)n1 | 12% |
| COc1ccc(S(=O)(=O)N2CCCCC2)cc1NC(=O)C1CC(=O)N(c2ccc3c(c2)OCCO3)C1 (stereo unspecified) | -2.94% |
| COC(=O)C1=CN(Cc2ccc(OC)c(OC)c2)C=C(C(=O)OC)C1c1cccs1 | 65% (active) |
| CC1CCN(c2ccc(-c3ccc(NC(=O)c4ccco4)cc3)nn2)CC1 | 6.55% |
| COc1ccc(C(=O)NCC(=O)N/N=C/c2ccc([N+](=O)[O-])o2)cc1OC | -11% |
| CN1CCN(CC(=O)C23CC4CC(CC(C4)C2)C3)CC1 | 56.4% (active) |
